Measurements taken from ChEMBL document CHEMBL1129245, “N-heteroaryl-2-phenyl-3-(benzyloxy)piperidines: a novel class of potent orally active human NK1 antagonists” (J Med Chem, 1996).

Columns and labels:
Rhesus monkey [1] = experiment: Plasma concentration after 3 mg/kg intravenous dosing in Rhesus monkey at 1.0 hr; type: ADME, organism-based, Macaca mulatta; parameters: dose 3 mg/kg, route intravenous; details: in vivo
Procedure, shortened: (§1)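 Rhesus monkeys dosed at 3 mg/kg in propylene glycol, intravenously and orally, n = 2 per data point. Plasma concentrations given as mean ± SEM, and pharmacokinetic parameters calculated with standard equations.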

[2] = Bioavailability in rat; type: ADME, organism-based; details: in vivo
Rattus norvegicus [3] = experiment: Plasma concentration of 3 mg/kg iv after 7 hr in rats; type: ADME, organism-based; parameters: dose 3 mg/kg, route intravenous; details: in vivo
Procedure, shortened: (§2)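 Rats given compound intravenously and orally in solution. Three rats per time point sampled for plasma drug levels. Pharmacokinetic parameters calculated from the plasma concentration–time data using standard equations. Data reported as mean ± SEM.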

Rattus norvegicus [4] = experiment: Plasma concentration of 3 mg/kg iv after 0.25 hr in rats; type: ADME, organism-based; parameters: dose 3 mg/kg, route intravenous; details: in vivo; procedure, shortened: as §2
Rattus norvegicus [5] = experiment: Plasma concentration after 3 mg/kg peroral dosing in rat at 5.0 hr in rats; type: ADME, organism-based; parameters: dose 3 mg/kg, route oral; details: in vivo, po
Rhesus monkey [6] = experiment: Plasma concentration after 3 mg/kg peroral dosing in Rhesus monkey at 6.0 hr; type: ADME, organism-based, Macaca mulatta; parameters: dose 3 mg/kg, route oral; details: in vivo, po; procedure, shortened: as §1
Rattus norvegicus [7] = experiment: Plasma concentration after 3 mg/kg peroral dosing in rat at 0.25 hr in rats; type: ADME, organism-based; parameters: dose 3 mg/kg, route oral; details: in vivo, po
Rattus norvegicus [8] = experiment: Plasma concentration of 3 mg/kg iv after 8 hr in rats; type: ADME, organism-based; parameters: dose 3 mg/kg, route intravenous; details: in vivo; procedure, shortened: as §2
Substance-P receptor = Substance-P receptor (Homo sapiens, UniProt P25103); experiment: Displacement of [125 I]-Tyr8 SP from the cloned human Tachykinin receptor 1 expressed in CHO cells; type: cell-based
Sequence of Substance-P receptor (P25103 whole entry): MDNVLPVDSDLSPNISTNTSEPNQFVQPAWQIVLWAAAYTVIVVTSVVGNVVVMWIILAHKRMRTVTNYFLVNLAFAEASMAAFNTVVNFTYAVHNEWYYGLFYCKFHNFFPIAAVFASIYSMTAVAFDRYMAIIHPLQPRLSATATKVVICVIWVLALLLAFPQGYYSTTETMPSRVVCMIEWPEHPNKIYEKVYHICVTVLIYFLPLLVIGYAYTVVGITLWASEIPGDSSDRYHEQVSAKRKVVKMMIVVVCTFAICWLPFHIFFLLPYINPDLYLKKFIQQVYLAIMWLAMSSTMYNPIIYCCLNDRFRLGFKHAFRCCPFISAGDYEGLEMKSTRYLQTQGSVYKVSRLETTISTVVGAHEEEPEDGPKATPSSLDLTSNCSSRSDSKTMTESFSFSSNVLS

Rhesus monkey [9] = experiment: Plasma concentration after 3 mg/kg peroral dosing in Rhesus monkey at 8.0 hr; type: ADME, organism-based, Macaca mulatta; parameters: dose 3 mg/kg, route oral; details: in vivo, po; procedure, shortened: as §1
Rhesus monkey [10] = experiment: Plasma concentration after 3 mg/kg intravenous dosing in Rhesus monkey at 0.167 hr; type: ADME, organism-based, Macaca mulatta; parameters: dose 3 mg/kg, route intravenous; details: in vivo; procedure, shortened: as §1
Rhesus monkey [11] = experiment: Plasma concentration after 3 mg/kg peroral dosing in Rhesus monkey at 4.0h; type: ADME, organism-based, Macaca mulatta; parameters: dose 3 mg/kg, route oral; details: in vivo, po, 4 h; procedure, shortened: as §1
Mustela putorius furo = experiment: Effects on […] and vomiting response in ferrets induced by 10 mg/kg iv dose of cisplatin; type: functional
Procedure, shortened: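 Ferrets given cisplatin 10 mg/kg iv to induce retching and vomiting. Test compound given iv; response observed over a 4 h period, n = 6-8 per group.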

Oryctolagus cuniculus = species on record: Oryctolagus cuniculus; experiment: Displacement of [3H]diltiazem from rabbit skeletal muscle calcium channel; type: tissue-based; details: Muscle tissue
Rattus norvegicus [12] = experiment: Plasma concentration of 3 mg/kg iv after 3h in rats; type: ADME, organism-based; parameters: dose 3 mg/kg, route intravenous; details: in vivo; procedure, shortened: as §2
[13] = Plasma clearance after intravenous administration dosing (3 mg/kg) in rat
[14] = VD values expressed in (L/Kg) in Rhesus monkey; type: ADME, organism-based, Macaca mulatta; details: in vivo
Procedure, shortened: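 Rhesus monkeys dosed at 3 mg/kg in propylene glycol, intravenously and orally, with n = 2 per data point. Pharmacokinetic parameters calculated from the plasma concentration data using standard equations. Values given as mean ± SEM.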

Rhesus monkey [15] = experiment: Plasma concentration after 3 mg/kg intravenous dosing in Rhesus monkey at 6.0 hr; type: ADME, organism-based, Macaca mulatta; parameters: dose 3 mg/kg, route intravenous; details: in vivo; procedure, shortened: as §1
Rattus norvegicus [16] = experiment: Plasma concentration after 3 mg/kg peroral dosing in rat at 8.0 hr in rats; type: ADME, organism-based; parameters: dose 3 mg/kg, route oral; details: in vivo, po
Rhesus monkey [17] = experiment: Plasma concentration after 3 mg/kg intravenous dosing in Rhesus monkey at 0.5 hr; type: ADME, organism-based, Macaca mulatta; parameters: dose 3 mg/kg, route intravenous; details: in vivo; procedure, shortened: as §1
Rattus norvegicus [18] = experiment: Plasma concentration of 3 mg/kg iv after 5 hr in rats; type: ADME, organism-based; parameters: dose 3 mg/kg, route intravenous; details: in vivo; procedure, shortened: as §2
Rattus norvegicus [19] = experiment: Plasma concentration of 3 mg/kg iv after 1 hr in rats; type: ADME, organism-based; parameters: dose 3 mg/kg, route intravenous; details: in vivo; procedure, shortened: as §2
Rattus norvegicus [20] = experiment: Plasma concentration after 3 mg/kg peroral dosing in rat at 2.0 hr in rats; type: ADME, organism-based; parameters: dose 3 mg/kg, route oral; details: in vivo, po
Rattus norvegicus [21] = experiment: Inhibition of […] of the rat after intravenous administration; type: functional; details: read-out: ID50 (the source's name)
Procedure, shortened: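 Rats given test compound intravenously. Plasma extravasation in the dura mater measured, n = 8-10. ID50 reported in mg/kg iv.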

Rhesus monkey [22] = experiment: Plasma concentration after 3 mg/kg peroral dosing in Rhesus monkey at 0.167 hr; type: ADME, organism-based, Macaca mulatta; parameters: dose 3 mg/kg, route oral; details: in vivo, po; procedure, shortened: as §1
Rhesus monkey [23] = experiment: Plasma concentration after 3 mg/kg intravenous dosing in Rhesus monkey at 2.0 hr; type: ADME, organism-based, Macaca mulatta; parameters: dose 3 mg/kg, route intravenous; details: in vivo; procedure, shortened: as §1
Rattus norvegicus [24] = experiment: Plasma concentration of 3 mg/kg iv after 6 hr in rats; type: ADME, organism-based; parameters: dose 3 mg/kg, route intravenous; details: in vivo; procedure, shortened: as §2
Rattus norvegicus [25] = experiment: Plasma concentration after 3 mg/kg peroral dosing in rat at 7.0 hr in rats; type: ADME, organism-based; parameters: dose 3 mg/kg, route oral; details: in vivo, po
Rattus norvegicus [26] = experiment: Plasma concentration after 3 mg/kg peroral dosing in rat at 6.0 hr in rats; type: ADME, organism-based; parameters: dose 3 mg/kg, route oral; details: in vivo, po
Rattus norvegicus [27] = experiment: Plasma concentration of 3 mg/kg iv after 4 hr in rats; type: ADME, organism-based; parameters: dose 3 mg/kg, route intravenous; details: in vivo; procedure, shortened: as §2
Cavia porcellus = experiment: Inhibition of SP induced dermal extravasation in the guinea pig after peroral administration; type: functional; details: read-out: ID50 (the source's name)
Procedure, shortened: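 Guinea pigs were dosed orally, then challenged with intradermal SP 1 h later. Vascular leakage was measured as Evans blue extravasation into the skin. Dose-response was run with 5-12 animals per point, and ID50 is reported in mg/kg po.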

Rattus norvegicus [28] = experiment: Plasma concentration of 3 mg/kg iv after 0.5 hr in rats; type: ADME, organism-based; parameters: dose 3 mg/kg, route intravenous; details: in vivo; procedure, shortened: as §2
[29] = Bioavailability expressed as F% in Rhesus monkey; type: ADME, organism-based, Macaca mulatta; details: in vivo
Rattus norvegicus [30] = experiment: Plasma concentration after 3 mg/kg peroral dosing in rat at 4.0h in rats; type: ADME, organism-based; parameters: dose 3 mg/kg, route oral; details: in vivo, po, 4 h
Rhesus monkey [31] = experiment: Plasma concentration after 3 mg/kg intravenous dosing in Rhesus monkey at 4.0h; type: ADME, organism-based, Macaca mulatta; parameters: dose 3 mg/kg, route intravenous; details: in vivo, 4 h; procedure, shortened: as §1
Rattus norvegicus [32] = experiment: Plasma concentration of 3 mg/kg iv after 0.083 hr in rats; details: in vivo
Rhesus monkey [33] = experiment: Plasma concentration after 3 mg/kg peroral dosing in Rhesus monkey at 2.0 hr; type: ADME, organism-based, Macaca mulatta; parameters: dose 3 mg/kg, route oral; details: in vivo, po; procedure, shortened: as §1
Rattus norvegicus [34] = experiment: Plasma concentration after 3 mg/kg peroral dosing in rat at 3.0 hh in rats; type: ADME, organism-based; parameters: dose 3 mg/kg, route oral; details: in vivo, po
Rhesus monkey [35] = experiment: Plasma concentration after 3 mg/kg peroral dosing in Rhesus monkey at 0.5 hr; type: ADME, organism-based, Macaca mulatta; parameters: dose 3 mg/kg, route oral; details: in vivo, po; procedure, shortened: as §1
Rattus norvegicus [36] = experiment: Plasma concentration after 3 mg/kg peroral dosing in rat at 0.5 hr in rats; type: ADME, organism-based; parameters: dose 3 mg/kg, route oral; details: in vivo, po
Rattus norvegicus [37] = experiment: Plasma concentration after 3 mg/kg peroral dosing in rat at 1.0 hr in rats; type: ADME, organism-based; parameters: dose 3 mg/kg, route oral; details: in vivo, po
[38] = VD values expressed in (L/Kg) in rat; type: ADME, organism-based; details: in vivo; procedure, shortened: as §2
Rhesus monkey [39] = experiment: Plasma concentration after 3 mg/kg intravenous dosing in Rhesus monkey at 8.0 hr; type: ADME, organism-based, Macaca mulatta; parameters: dose 3 mg/kg, route intravenous; details: in vivo; procedure, shortened: as §1
Rattus norvegicus [40] = experiment: Plasma concentration of 3 mg/kg iv after 2 hr in rats; type: ADME, organism-based; parameters: dose 3 mg/kg, route intravenous; details: in vivo; procedure, shortened: as §2
Rhesus monkey [41] = experiment: Plasma concentration after 3 mg/kg peroral dosing in Rhesus monkey at 1.0 hr; type: ADME, organism-based, Macaca mulatta; parameters: dose 3 mg/kg, route oral; details: in vivo, po; procedure, shortened: as §1
Rattus norvegicus [42] = experiment: Plasma concentration after 3 mg/kg peroral dosing in rat at 0.083 hr in rats; type: ADME, organism-based; parameters: dose 3 mg/kg, route oral; details: in vivo, po
[43] = Plasma clearance after intravenous administration dosing (3 mg/kg) in Rhesus monkey

In the case of `O=c1[nH]nc(CN2CCC[C@H](OCc3cc(C(F)(F)F)cc(C(F)(F)F)c3)[C@@H]2c2ccccc2)[nH]1`, the Concentration (Rhesus monkey [1]) is reported as 3660 ng/mL, the bioavailability [2] is reported as 46% and the Concentration (Rattus norvegicus [3]) is reported as less than 5 ng/mL. It also gave a Concentration (Rattus norvegicus [4]) of 244 ng/mL, a Concentration (Rattus norvegicus [5]) of 25 ng/mL and a Concentration (Rhesus monkey [6]) of 580 ng/mL. The Concentration (Rattus norvegicus [7]) was 29 ng/mL, the Concentration (Rattus norvegicus [8]) was less than 5 ng/mL and the IC50 (Substance-P receptor) was 0.05 nM. For the same compound, the Concentration (Rhesus monkey [9]) was 500 ng/mL, the Concentration (Rhesus monkey [10]) was 5240 ng/mL and the Concentration (Rhesus monkey [11]) was 520 ng/mL. The ID90 (Mustela putorius furo) was 1 mg/kg, the Binding affinity (Oryctolagus cuniculus) was 12.6 µM and the Concentration (Rattus norvegicus [12]) was 52 ng/mL. The clearance [13] was 73 mL/min/kg, the Vd [14] was 0.55 L/kg and the Concentration (Rhesus monkey [15]) was 1220 ng/mL. It also gave a Concentration (Rattus norvegicus [16]) of less than 5 ng/mL, a Concentration (Rhesus monkey [17]) of 5020 ng/mL and a Concentration (Rattus norvegicus [18]) of 21 ng/mL. The Concentration (Rattus norvegicus [19]) was 203 ng/mL, the Concentration (Rattus norvegicus [20]) was 94 ng/mL and the ED50 (Rattus norvegicus [21]) was 0.028 mg/kg. It also gave a Concentration (Rhesus monkey [22]) of 20 ng/mL, a Concentration (Rhesus monkey [23]) of 3080 ng/mL and a Concentration (Rattus norvegicus [24]) of 9 ng/mL. The Concentration (Rattus norvegicus [25]) was less than 5 ng/mL, the Concentration (Rattus norvegicus [26]) was 12 ng/mL and the Concentration (Rattus norvegicus [27]) was 30 ng/mL. It also gave an ED50 (Cavia porcellus) of 0.037 mg/kg, a Concentration (Rattus norvegicus [28]) of 291 ng/mL and a bioavailability [29] of 23.7%. It also gave a Concentration (Rattus norvegicus [30]) of 41 ng/mL, a Concentration (Rhesus monkey [31]) of 1980 ng/mL and a Concentration (Rattus norvegicus [32]) of 599 ng/mL. The Concentration (Rhesus monkey [33]) was 150 ng/mL, the Concentration (Rattus norvegicus [34]) was 65 ng/mL and the Concentration (Rhesus monkey [35]) was 50 ng/mL. It also gave a Concentration (Rattus norvegicus [36]) of 70 ng/mL, a Concentration (Rattus norvegicus [37]) of 45 ng/mL and a Vd [38] of 6.5 L/kg. For the same compound, the Concentration (Rhesus monkey [39]) was 720 ng/mL, the Concentration (Rattus norvegicus [40]) was 135 ng/mL and the Concentration (Rhesus monkey [41]) was 80 ng/mL. For the same compound, the Concentration (Rattus norvegicus [42]) was 11 ng/mL and the clearance [43] was 2.4 mL/min/kg.
